Results: ChEMBL document CHEMBL4513216, “Probing the Open Global Health Chemical Diversity Library for Multistage-Active Starting Points for Next-Generation Antimalarials” (ACS Infect Dis, 2020)

Test: Toxicity liver stage against HepG2, at 10uM
Format: cell-based
Parameters: test concentration 10 uM, cell line HepG2-A16-CD81EGFP
Details: human, HepG2-A16-CD81EGFP cells; read-out: INHIBITION
How it was run: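 Uninfected HepG2-A16-CD81EGFP cells, 3 × 10^3 per well, 1536-well, plated on prespotted compound at 10 μM final, parasite-free screening media added to match infected plates; puromycin 10 μM positive, DMSO 0.5% negative; run in parallel with 48 h PbLuc assay at 37 °C, 5% CO2; viability by CellTiter-Glo luminescence, normalized to controls.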

Row | SMILES | cytotoxicity at 10 µM
1 | COc1ccc(CC(C)Nc2cccc(F)c2)cc1 (stereo not drawn) | 5.82%
2 | O=c1c2ccccc2nc2n1C(CSc1ccc(F)cc1)CN2 (stereo not drawn) | 11.2%
3 | CN(C)c1nc(N)nc(CN2CCCC2c2ccsc2)n1 (stereo not drawn) | -19.6%
4 | CNCc1cn(C[C@H]2CC3CCN2C[C@@H]3C(=O)Nc2ccccc2)nn1 (stereo partly drawn) | -0.288%
5 | COCCNc1c(-c2ccc(C)cc2)c(=O)c1=O | -5.15%
6 | CCC(CC)NC(=O)c1cccnc1N1CCCC1c1ccccn1 (stereo not drawn) | 10.3%
7 | CC(=O)N1N=C(c2cccs2)OC1C(=O)NCCc1cccc(Cl)c1 (stereo not drawn) | -1.66%
8 | O=C1CN(C(=O)c2cccc(C(F)(F)F)c2)CC(O)CN1CC1CC1 (stereo not drawn) | -4.65%
9 | O=C1CC(c2ccc(O)cc2)c2c(c(C(=O)O)cn2-c2ccccc2)N1 (stereo not drawn) | -4.99%
10 | CC(C)CNC(=O)c1cn(C)c(=O)c2ccccc12 | 1.28%
11 | O=C(Cc1noc(C(=O)NCCO)n1)Nc1cccc(C(F)(F)F)c1 | 8.9%
12 | Cn1cccc1C(O)CNC(=O)c1cccc(Cl)c1 (stereo not drawn) | -1.94%
13 | Cc1ccsc1C(O)CNC(=O)Cc1ccc(S(=O)(=O)C(C)C)cc1 (stereo not drawn) | -1.21%
14 | Cc1ccc(F)cc1S(=O)(=O)Nc1cnc(N2CCCC2)nc1 | 3.91%
15 | CCCC(=O)N1CCC2(CC1)CN(Cc1cccc(C)n1)C(=O)CO2 | -5.05%
16 | Cc1nc(CN2CCC3(CCN(Cc4cnn(C)c4)C3)C2=O)cs1 (stereo not drawn) | 6.81%
17 | COCCn1c2c(ccc1=O)CCN(Cc1ccoc1)CC2 | -134%
18 | O=C1CC(c2ccc(O)cc2)c2sc(C(=O)O)c(-c3ccccc3)c2N1 (stereo not drawn) | -0.472%
19 | O=C(Nc1ccc(I)cc1C(=O)NCCN1CCOCC1)c1cccs1 | -5.09%
20 | O=C(c1ccoc1)N1CCC2(CC1)C(=O)Nc1ccccc12 | -13.6%
21 | Cc1ccc(N2CC3(CCN(C(=O)c4ccoc4)C3)C2)nn1 | -11.6%
22 | Cc1cnc(C(=O)N2CCc3ncnc(C)c3CC2)cn1 | -6.51%
23 | CNC(=O)[C@@]12CCCN(c3ncccn3)[C@@H]1CN(C(=O)NC(C)C)C2 | 0.614%

Row | SMILES | cytotoxicity at 10 µM
24 | Cc1nc(N2CCN(c3ccccc3)CC2)c2c(n1)c(C)nn2C | 7.8%
25 | CCn1nc(C)c2nn(CC(=O)NC3CCSCC3)cc21 | -3.57%
26 | Cc1nc(N2CCCCC2)ncc1-c1cc(O)nc(N2CCCCC2)n1 | 11.8%
27 | O=C(C1CCCCC1)N1CCCC([C@@H]2C[C@H](C(F)F)n3ncnc3N2)C1 (stereo partly drawn) | 1.4%
28 | Cc1ccnc(C2CN(c3ncccn3)C2)n1 | 2.55%
29 | Cc1c(-c2cc(C(=O)N3CCc4ncc(Cl)cc4C3)on2)cnn1C | -3.07%
30 | C[S+]([O-])CCNC(=O)N1CCSC2(CCCCC2)C1 (stereo not drawn) | -0.363%
31 | CC(C)(C)NC(=O)CNc1ccc(Br)cn1 | -2.81%
32 | COc1ccc(CNc2nc(C3CC3)no2)cc1OC | 4.44%
33 | O=S(=O)(CCO)CCc1ccccc1Cl | 7.21%
34 | CCC(O)(CNCc1cc[nH]n1)c1ccc(Br)cc1 (stereo not drawn) | 2.69%
35 | CN1N=C(c2nc(Cc3cccc(Br)c3)no2)CCC1=O | -6.09%
36 | CC(C)CC(NC(=O)CN(C)c1cnccn1)c1cccs1 (stereo not drawn) | 2.84%
37 | CC(C)Cc1noc(CN2CCC(C(=O)NCC3CCCO3)CC2)n1 (stereo not drawn) | 3.13%
38 | Cc1occc1CNc1ncccc1S(N)(=O)=O | -149%
39 | Cc1cc(CNS(C)(=O)=O)ccc1N(C)C | -11.5%
40 | COc1ccccc1NC(=O)CC(C)NCc1scnc1C (stereo not drawn) | 0.686%
41 | CCc1cnccc1C(=O)Nc1ccc(C(N)=O)nc1 | 5.44%
42 | COc1ccc(C)nc1NC(=O)CCc1c(C)nn(C)c1C | 0.918%
43 | Cc1cc(N2CCCCC2)c(C#N)c(C)n1 | -6.16%
44 | Cc1csc(-c2cccc(NC(=O)NCC(C)(C)C(N)=O)c2)n1 | -4.25%
45 | COC(=O)C1CN(Cc2nc(-c3ccccc3)cs2)C[C@@H](C)O1 (stereo partly drawn) | -0.227%
46 | CCN1CCCC1CNC(=O)CCc1cccs1 (stereo not drawn) | -9.09%

Row | SMILES | cytotoxicity at 10 µM
47 | CNC(=O)C(NC(=O)c1c(C)noc1C)c1ccc(F)c(F)c1 (stereo not drawn) | -18.3%
48 | O=C(NCCCn1cccn1)N1CCCC1c1cccs1 (stereo not drawn) | -2.39%
49 | Cc1cc(Br)oc1C(=O)N1CCC(N(C)C)CC1 | -4.71%
50 | Cc1cc(C)cc(CNCCS(=O)(=O)N2CCOCC2)c1 | 1.05%
51 | CCc1ncc2c(n1)CN(Cc1cnc(C)cn1)CC2 | -7.51%
52 | CCCN1CCCN(c2ncccc2C(=O)N2CCCCC2)CC1 | 0.503%
53 | NC(=O)C1CCN(CCc2ccc(NCc3cccnc3)cc2)CC1 | 8.02%
54 | CC(C)c1cccc(CSc2nnc(Cn3cncn3)o2)n1 | 13%
55 | COc1cccc(CCCn2cnnc2[S+](C)[O-])c1 (stereo not drawn) | -12.7%
56 | COc1ccsc1C(=O)Nc1cc(Cl)c(=O)n(C)c1 | 2.05%
57 | CN(C)c1nccc(N(C)C2CCCCC2)n1 | -6.37%
58 | Cc1c(NCCOCC(F)(F)F)cccc1C(=O)N1CCCC1 | -0.595%
59 | Cc1[nH]ccc1C(=O)Nc1cccc(CN2CCC(CO)CC2)c1 | -9.37%
60 | COC[C@@H]1CCC[C@]12CN(S(=O)(=O)c1cn(C)cn1)CCO2 | 4.06%
61 | CC(C)c1nccc([C@H]2C[C@@H]3CCN(Cc4ccoc4)C[C@H]3O2)n1 | -4.45%
62 | COCC(=O)N1CCC2(CC1)CC(CC(=O)NC1CC1)c1ccccc12 (stereo not drawn) | 0.873%
63 | C[C@@H]1CN(c2ccc(Cl)cn2)C[C@@]1(O)C1CC1 | -2.81%
64 | O=C(NCCC1CCCCO1)c1cc(COc2ccccc2F)[nH]n1 (stereo not drawn) | 6.57%
65 | O=C(Nc1ccc2occc2c1)N1CCCC(O)(CO)CC1 (stereo not drawn) | -0.735%
66 | CN(Cc1ncnn1C1Cc2ccccc2C1)C1CCS(=O)(=O)C1 (stereo not drawn) | -2.14%
67 | Cc1nc(CC(C)C)cc(C(=O)N2C[C@@H](CN(C)C)[C@@H](CO)C2)n1 | 0.868%
68 | Cc1nc2c(c(NCC3Cc4ccccc4CN3C)n1)CCNCC2 (stereo not drawn) | -9.08%
69 | CC(C)c1ccn(C2(C(=O)O)CCN(c3cc(C(N)=O)ccn3)CC2)n1 | 1.71%

Row | SMILES | cytotoxicity at 10 µM
70 | CCN(CC)CCn1cnc(-c2ccccc2)c1-c1ncc[nH]1 | 4.03%
71 | CCc1nc(N2CCN(CCOC)CC2)c2cnn(C)c2n1 | 0.363%
72 | COc1cc(C)ccc1S(=O)(=O)N1CC[C@](C)(O)[C@H](C)C1 | 7.52%
73 | Cc1cccc(OC2CN(C(=O)C3CC(=O)N(C(C)(C)C)C3)C2)c1 (stereo not drawn) | 4.4%
74 | C[C@@H]1CN(c2cccnn2)CC[C@@]1(O)C1CCOCC1 | 2.72%
75 | COc1cc(-n2cc(CCO)cn2)ccc1NC(C)=O | 9.81%
76 | CCc1cc(NCCCOC2CCN(C)CC2)ncn1 | -8.34%
77 | Cn1c(CN2CCCCC2)nnc1C1CCN(c2nccc(N)n2)CC1 | -7.98%
78 | Cc1ccccc1CC1(C(=O)O)CCCN(c2ncnc3[nH]ccc23)C1 (stereo not drawn) | 3.63%
79 | COc1ccc(Oc2cccc(C#N)n2)cc1CN1CCCC1 | -1.86%
80 | O=S1(=O)C[C@@H]2[C@H](C1)N(Cc1cc(Cl)cc(Cl)c1)CCN2CC1CC1 | 27.6%
81 | Cc1cc(Nc2nc(C)cs2)nc(C2CCCCN2CCO)n1 (stereo not drawn) | 1.8%
82 | CC1CCCCN1Cc1ccc(-c2ccccc2C(=O)O)cc1 (stereo not drawn) | 6.74%
83 | COCCN1CCC(NCc2c(F)cccc2F)C1 (stereo not drawn) | -5.95%
84 | CCc1nc(CN2CCCN(C(=O)c3ccnc(C)n3)CC2)cs1 | -13.4%
85 | Cn1c(C2CC2)nc2c1CCN(Cc1nc(-c3ccsc3)no1)C2 | 8.73%
86 | O=C(c1sccc1Br)N(Cc1cccnc1)C1CC1 | -4.07%
87 | Cc1cc(NC(=O)NCC(O)COc2ccccc2)n(C)n1 (stereo not drawn) | -3.19%
88 | Cc1nc(C2CCCN(C(=O)Cn3ccccc3=O)C2)sc1C (stereo not drawn) | 1.5%
89 | O=C(NCCNC(=O)c1scnc1Cl)c1cccs1 | -9.44%
90 | CCOCCN1CCN(Cc2cccc(C(=O)N(C)C)c2)CC1CC (stereo not drawn) | -5.83%
91 | CCN1CCN(c2ccc(CNC(=O)c3cc(C)on3)cn2)CC1 | -11%
92 | CC(=O)NCCNC(=O)CN1CCOC(Cn2cc(C)cn2)C1 (stereo not drawn) | -4.44%

Row | SMILES | cytotoxicity at 10 µM
93 | CCc1n[nH]c(C2CN(CCS(C)(=O)=O)CCO2)n1 (stereo not drawn) | -18%
94 | c1ncn(CC2CN(CC3CCCCC3)CCO2)n1 (stereo not drawn) | -14.8%
95 | Cn1nc(C(=O)N2CCCC(n3cncn3)C2)ccc1=O (stereo not drawn) | -17.4%
96 | Cn1ccc(CN2CCC(Oc3ccccc3)CC2)cc1=O | -3.71%
97 | Cc1noc(C(C)C)c1C(=O)NCc1cc(F)cc(F)c1 | -5.54%
98 | COc1cccc(CCNCc2c(C)nn(C)c2N(C)C)c1 | -1.6%
99 | COc1ccc(-c2cnc(CN3CCn4c(C)nnc4C3)o2)cc1 | -13.5%
100 | Cc1nnc2n1CCN(CCS(=O)(=O)c1ccccc1)C2 | -9.7%
101 | CCc1nnc(CN2CCCC(c3cc(C(F)(F)F)[nH]n3)C2)o1 (stereo not drawn) | 6.88%
102 | CSc1ccsc1C(=O)N1CCN(CC(C)(C)O)CC1 | -3.22%
103 | Cc1cnn(CC2CCCCN2C(=O)c2ccnc(N(C)C)c2)c1 (stereo not drawn) | 3.3%
104 | CCCNCc1ccc(OCc2ccc3c(c2)OCCO3)cc1 | 3.49%
105 | CC(C)[C@H](N)c1nnc(SCC(=O)Nc2ccc(Br)cc2)o1 | -5.15%
106 | O=C(NCc1ccco1)[C@H]1COC[C@H]2CN(Cc3ccoc3)C[C@H]21 | -70.4%
107 | CN(C)CCN1CCOCC2(C1)CN(Cc1ccsc1)CCO2 (stereo not drawn) | -0.439%
108 | Cc1nc(C)n(CC2CN(Cc3cccnc3)Cc3nccn3C2)n1 (stereo not drawn) | -141%
109 | O=C(C1CCOC1)N1CCC2(CC1)CN(c1ncccn1)CCO2 (stereo not drawn) | -73.2%
110 | Cc1ccccc1N1CC2(CCN(Cc3nccn3C)C2)CC1=O (stereo not drawn) | -81.3%
111 | CC(C)(C)c1cc(=O)[nH]c(C2(N)CCCCC2)n1 | 16.5%
112 | CNc1nc2cn(C3CC(C)(C)NC(C)(C)C3)c(=O)c-2c[nH]1 | 12%
113 | Cc1cccc(-n2cc3[nH]c(=O)n(Cc4cccc(F)c4)n3c2=O)c1 | 1.79%
